How the values were obtained:
purified PSMA = purified PSMA (Homo sapiens, UniProt Q04609); test: HPLC-based PSMA inhibition IC50 assay; format: biochemical; conditions: read-out: IC50, PSMA inhibition; PABGgG 1 μM, 15 min, 37°C, Tris pH 7.4
Method in brief: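 Purified PSMA diluted in 50 mM Tris pH 7.4 with 1% Triton X-100 to give 15–20% uninhibited conversion. […] Shaken 15 min at 37°C, then quenched with 2% TFA in methanol and buffered with 0.1 M K2HPO4. After centrifugation, supernatant product measured by HPLC; IC50 calculated.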

[1] = test system: PC-3 PSMA− tumor xenografts; test: microPET/CT imaging of PC-3; format: in vivo, male NCr nude mice; conditions: PC-3 PSMA− xenograft, 2 h post-injection
Method in brief: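 PC-3-xenograft male NCr nude mice (tumours 5–10 mm, 1–2 wk after subcutaneous inoculation) anaesthetised with isoflurane. Tail-vein 18F tracer, 3,700–7,400 kBq (100–200 μCi). MicroPET/CT, 10-min scans at 0, 1 and 2 h. List-mode data, 2D OSEM reconstruction.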

[2] = test system: LNCaP PSMA+ tumor xenografts; test: microPET/CT imaging of LNCaP; format: in vivo, male NCr nude mice; conditions: 1 mg nonradioactive (2) 1 h before tracer, 120 min after injection
Method in brief: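 LNCaP-xenograft male nude mice (tumours 5–10 mm) under isoflurane were pretreated with 1 mg unlabelled analogue in 200 μL Tris buffer. One hour later they received tail-vein 18F tracer (3,700–7,400 kBq). MicroPET/CT, 10-min acquisitions at 0, 1 and 2 h, list mode, 2D OSEM reconstruction.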

[3] = test system: PC-3 PSMA− tumor xenografts; test: Ex vivo biodistribution in mice bearing PC-3; set-up: species or system male NCr nude mice
Method in brief: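 Male NCr nude mice with subcutaneous right-shoulder PC-3 xenografts (cells in serum-free medium; tumours 5–10 mm, 1–2 wk). 18F tracer, 3,700–7,400 kBq, by tail vein under isoflurane. Euthanised after 2 h imaging. Cardiac blood, major organs (including kidney) and tumour weighed and γ-counted. %ID/g from known-activity standards. n = 3; one-tailed t test, unequal variance.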

Chain of purified PSMA (Q04609 whole entry): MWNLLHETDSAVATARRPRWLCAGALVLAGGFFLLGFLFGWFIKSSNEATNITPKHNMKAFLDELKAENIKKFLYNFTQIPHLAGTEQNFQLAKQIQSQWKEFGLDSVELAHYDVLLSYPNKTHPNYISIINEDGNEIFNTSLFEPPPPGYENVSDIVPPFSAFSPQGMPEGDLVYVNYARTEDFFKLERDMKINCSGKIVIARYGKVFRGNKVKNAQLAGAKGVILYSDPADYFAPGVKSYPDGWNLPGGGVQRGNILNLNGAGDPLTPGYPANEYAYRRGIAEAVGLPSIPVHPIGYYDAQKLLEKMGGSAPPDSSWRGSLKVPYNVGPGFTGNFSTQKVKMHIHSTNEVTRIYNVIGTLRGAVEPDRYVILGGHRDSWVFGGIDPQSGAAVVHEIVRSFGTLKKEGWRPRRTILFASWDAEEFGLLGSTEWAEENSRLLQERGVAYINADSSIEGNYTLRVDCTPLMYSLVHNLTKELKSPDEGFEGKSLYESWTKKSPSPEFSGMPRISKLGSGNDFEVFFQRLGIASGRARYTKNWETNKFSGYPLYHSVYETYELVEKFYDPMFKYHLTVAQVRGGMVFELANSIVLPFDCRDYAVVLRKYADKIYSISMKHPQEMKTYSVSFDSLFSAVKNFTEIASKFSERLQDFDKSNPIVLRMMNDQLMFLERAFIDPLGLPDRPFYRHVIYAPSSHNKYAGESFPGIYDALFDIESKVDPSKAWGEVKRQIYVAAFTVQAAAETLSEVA

SMILES | IC50 (purified PSMA) [nM] | PET tumor signal [1] | PET tumor uptake after blocking [2] | tumor uptake in PSMA− control ([3]; PC-3 tumor, 2 h post-injection) [%ID/g] | kidney uptake ([3]; PSMA− (PC-3) model, 2 h) [%ID/g]
O=C(O)CC[C@H](NP(=O)(O)OC[C@H](NC(=O)CC[C@H](NC(=O)c1ccc(F)cc1)C(=O)O)C(=O)O)C(=O)O [compound 2, S-2-((2-(S-4-(4-Fluorobenzamido)-4-Carboxybutanamido)-S-2-Carboxyethoxy) Hydroxyphosphorylamino)-Pentanedioic Acid] | 0.68 | – | – | – | –
O=C(O)CC[C@H](NP(=O)(O)OC[C@H](NC(=O)CC[C@H](NC(=O)c1ccc([18F])cc1)C(=O)O)C(=O)O)C(=O)O [compound 3, ^18F-S-2-((2-(S-4-(4-Fluorobenzamido)-4-Carboxybutanamido)-S-2-Carboxyethoxy) Hydroxyphosphoryl-Amino)-Pentanedioic Acid] | – | no detectable tumor signal | substantial decrease in tumor uptake | 0.32 ± 0.14 | 2.83 ± 0.9
